The record followed here is ChEMBL document CHEMBL2034845, “Synthesis and in vitro characterization of trans- and cis-[(18)F]-4-methylbenzyl 4-[(pyrimidin-2-ylamino)methyl]-3-fluoropiperidine-1-carboxylates as new potential PET radiotracer candidates for the NR2B subtype N-methyl-D-aspartate receptor” (Eur J Med Chem, 2012).

In one series the test system is Cerebellum. Description: Drug uptake in Sprague-Dawley rat cerebellum at 8 nM after 90 mins by autoradiography analysis. The series is classed as ADME, tissue-based. The settings on record: 1.5 h, 0.008 µM.
Series [1] concerns the target T1, Glutamate receptor ionotropic, NMDA 2B (Rattus norvegicus, UniProt Q00960). Description: Binding affinity to NMDAR NR2B in Sprague-Dawley rat brain olfactory tubercle. Type of series: tissue-based. An outline of the steps:
(§1)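 Saturation binding on mounted rat brain tissue sections. Sections were pre-incubated twice for 10 min at r.t. in 50 mM Tris-HCl pH 7.4 with 10 mM EDTA, then exposed to free [18F] ligand at 0.15–48 nM. Washes were 5, 5 and 15 min in 50 mM Tris-HCl pH 7.4 at 4 °C, followed by a cold distilled-water dip and drying on a hot plate. Autoradiographic optical densities (DLU/mm²) were converted with spiked brain-homogenate standards. Specific binding was taken as total minus nonspecific for each region. Kd and Bmax were obtained from Scatchard plots.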

Series [2] in a line: Lipophilicity, log D of the compound in octanol-[…] at 10 uM after 40 mins by shake flask method. The series is classed as physicochemical. In a few lines:
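Shake-flask method. Tubes held 1 mL octanol and 1 mL […] buffer plus [18F] tracer, were stirred for 40 min and centrifuged for 5 min. Two 100 µL aliquots from each phase were gamma-counted. logD7.4 was calculated from the ratio of octanol to aqueous radioactivity. Four tubes were used.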

The test system of the next series is Thalamus. Description: Drug uptake in Sprague-Dawley rat thalamus at 8 nM after 90 mins by autoradiography analysis. The series is classed as ADME, tissue-based. As to conditions: 1.5 h, 0.008 µM; call rule not given here.
Series [3] has as its target T1, Glutamate receptor ionotropic, NMDA 2B. Kind of series: Binding affinity to NMDAR NR2B in Sprague-Dawley rat brain hippocampus. Type of series: tissue-based. In a few lines: as §1
The target is the same in series [4]. Kind of series: Binding affinity to NMDAR NR2B in Sprague-Dawley rat brain thalamus. Type of series: tissue-based. An outline of the steps:
as §1

Series [5] can be described thus: Drug uptake in Sprague-Dawley rat forebrain at 8 nM after 90 mins by autoradiography analysis. As to conditions: 1.5 h, 0.008 µM.
Another series deals with Hippocampus. Kind of series: Drug uptake in Sprague-Dawley rat hippocampus at 8 nM after 90 mins by autoradiography analysis. The series is classed as ADME, tissue-based. The settings on record: 1.5 h, 0.008 µM.
Series [6] is described as follows: Drug uptake in Sprague-Dawley rat olfactory tubercle at 8 nM after 90 mins by autoradiography analysis. Type of series: ADME, tissue-based. The settings on record: 1.5 h, 0.008 µM.
The subject of the next series is Cortex. Description: Drug uptake in Sprague-Dawley rat cortex at 8 nM after 90 mins by autoradiography analysis. Type of series: ADME, tissue-based. As to conditions: 1.5 h, 0.008 µM.
The target of series [7] is T1, Glutamate receptor ionotropic, NMDA 2B. Description: Binding affinity to NMDAR NR2B in Sprague-Dawley rat brain striatum. Type of series: tissue-based. An outline of the steps: as §1
For series [8] the target is unchanged. Description: Binding affinity to NMDAR NR2B in Sprague-Dawley rat brain cortex. The series is classed as tissue-based. An outline of the steps: as §1
A further series deals with Brain. Kind of series: Drug uptake in Sprague-Dawley rat brain at 8 nM after 90 mins by autoradiography analysis in presence of 10 uM Ro 256981. The series is classed as ADME, tissue-based. The settings on record: 1.5 h, 0.008 µM.
The next series concerns Nucleic Acid. Description: Ratio of drug uptake in […] in Sprague-Dawley rat at 8 nM after 90 mins by autoradiography analysis. The series is classed as ADME, tissue-based. The settings on record: 1.5 h, 0.008 µM.
In another series the test system is Striatum. Kind of series: Binding to Sprague-Dawley rat striatum sections at 8 nM after 90 mins by autoradiography analysis. The settings on record: in vitro, 1.5 h, 0.008 µM.
Series [9] addresses Glutamate receptor ionotropic, NMDA 2B (Rattus norvegicus) (UniProt Q00960). Kind of series: Ratio of Bmax to Kd at NMDAR NR2B in Sprague-Dawley rat brain hippocampus. Type of series: tissue-based. The settings on record: tested as the 18F-labelled form. In a few lines: (§2)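 Bmax/Kd ratio for each brain region. Bmax and Kd came from Scatchard analysis of specific autoradiographic binding on rat brain sections. Free [18F] ligand ran from 0.15 to 48 nM, with Tris-HCl pH 7.4 pre-incubation and cold washes. Radioactivity was calibrated against spiked tissue-homogenate standards.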

The target is the same in series [10]. Kind of series: Ratio of Bmax to Kd at NMDAR NR2B in Sprague-Dawley rat brain olfactory tubercle. The series is classed as tissue-based. As to conditions: tested as the 18F-labelled form. An outline of the steps: as §2
For series [11] the target is unchanged. Kind of series: Ratio of Bmax to Kd at NMDAR NR2B in Sprague-Dawley rat brain cortex. The settings on record: tested as the 18F-labelled form. An outline of the steps:
as §2

Series [12] has the same target. Description: Binding affinity to NMDAR NR2B in Sprague-Dawley rat brain cortex assessed per mg of protein. The series is classed as tissue-based. As to conditions: tested as the 18F-labelled form. In a few lines:
as §1

Series [13] shares this target. Description: Ratio of Bmax to Kd at NMDAR NR2B in Sprague-Dawley rat brain striatum. The series is classed as tissue-based. As to conditions: tested as the 18F-labelled form. An outline of the steps:
as §2

Series [14] has the same target. Description: Ratio of Bmax to Kd at NMDAR NR2B in Sprague-Dawley rat brain thalamus. Type of series: tissue-based. The settings on record: tested as the 18F-labelled form. In a few lines: as §2
The target is the same in series [15]. Kind of series: Binding affinity to NMDAR NR2B in Sprague-Dawley rat brain olfactory tubercle assessed per mg of protein. The series is classed as tissue-based. The settings on record: tested as the 18F-labelled form. In a few lines: as §1
Series [16] has the same target. Description: Binding affinity to NMDAR NR2B in Sprague-Dawley rat brain thalamus assessed per mg of protein. Type of series: tissue-based. As to conditions: tested as the 18F-labelled form. An outline of the steps:
as §1

The target is the same in series [17]. Kind of series: Binding affinity to NMDAR NR2B in Sprague-Dawley rat brain hippocampus assessed per mg of protein. As to conditions: tested as the 18F-labelled form. The series is classed as tissue-based. An outline of the steps: as §1
Series [18] shares this target. Description: Binding affinity to NMDAR NR2B in Sprague-Dawley rat brain striatum assessed per mg of protein. As to conditions: tested as the 18F-labelled form. The series is classed as tissue-based. In a few lines:
as §1

Glutamate receptor ionotropic, NMDA 2B (Rattus norvegicus), sequence (Q00960 27-1482 limits assumed): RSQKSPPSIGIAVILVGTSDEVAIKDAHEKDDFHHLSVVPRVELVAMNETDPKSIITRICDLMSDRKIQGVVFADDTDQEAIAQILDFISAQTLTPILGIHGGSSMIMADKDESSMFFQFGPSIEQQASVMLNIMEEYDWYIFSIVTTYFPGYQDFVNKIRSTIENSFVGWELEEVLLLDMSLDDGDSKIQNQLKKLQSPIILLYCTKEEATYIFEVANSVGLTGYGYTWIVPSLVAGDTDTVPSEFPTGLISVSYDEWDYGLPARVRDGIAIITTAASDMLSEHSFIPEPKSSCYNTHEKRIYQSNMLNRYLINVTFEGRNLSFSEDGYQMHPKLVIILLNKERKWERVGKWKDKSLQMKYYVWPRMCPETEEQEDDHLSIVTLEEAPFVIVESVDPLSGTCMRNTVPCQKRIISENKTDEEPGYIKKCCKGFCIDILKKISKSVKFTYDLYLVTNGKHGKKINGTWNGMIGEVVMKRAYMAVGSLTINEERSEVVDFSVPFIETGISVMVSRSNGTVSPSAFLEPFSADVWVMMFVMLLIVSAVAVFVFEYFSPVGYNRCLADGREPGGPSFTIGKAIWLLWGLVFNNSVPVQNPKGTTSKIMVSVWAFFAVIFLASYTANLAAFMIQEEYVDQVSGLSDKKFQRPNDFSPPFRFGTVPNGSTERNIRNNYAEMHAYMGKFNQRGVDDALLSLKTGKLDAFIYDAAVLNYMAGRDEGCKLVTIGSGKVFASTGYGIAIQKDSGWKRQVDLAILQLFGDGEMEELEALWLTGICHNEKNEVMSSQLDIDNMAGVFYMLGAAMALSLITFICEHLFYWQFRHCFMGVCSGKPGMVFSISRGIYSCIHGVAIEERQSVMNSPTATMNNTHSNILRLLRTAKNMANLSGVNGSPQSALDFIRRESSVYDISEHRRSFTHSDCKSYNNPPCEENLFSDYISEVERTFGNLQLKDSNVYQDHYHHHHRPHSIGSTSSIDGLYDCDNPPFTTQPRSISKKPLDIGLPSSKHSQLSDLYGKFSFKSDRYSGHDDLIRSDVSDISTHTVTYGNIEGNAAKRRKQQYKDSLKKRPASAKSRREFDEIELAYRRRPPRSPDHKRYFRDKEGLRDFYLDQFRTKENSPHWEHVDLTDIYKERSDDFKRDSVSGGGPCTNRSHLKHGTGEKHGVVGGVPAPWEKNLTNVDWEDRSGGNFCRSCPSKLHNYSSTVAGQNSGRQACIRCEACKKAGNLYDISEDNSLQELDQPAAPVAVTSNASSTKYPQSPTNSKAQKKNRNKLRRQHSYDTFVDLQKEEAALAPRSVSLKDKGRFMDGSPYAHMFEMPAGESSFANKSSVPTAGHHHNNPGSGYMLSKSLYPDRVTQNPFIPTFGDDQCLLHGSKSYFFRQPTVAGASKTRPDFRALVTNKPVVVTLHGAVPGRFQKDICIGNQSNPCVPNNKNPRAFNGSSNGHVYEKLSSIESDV
T1 sequence (Q00960 whole entry): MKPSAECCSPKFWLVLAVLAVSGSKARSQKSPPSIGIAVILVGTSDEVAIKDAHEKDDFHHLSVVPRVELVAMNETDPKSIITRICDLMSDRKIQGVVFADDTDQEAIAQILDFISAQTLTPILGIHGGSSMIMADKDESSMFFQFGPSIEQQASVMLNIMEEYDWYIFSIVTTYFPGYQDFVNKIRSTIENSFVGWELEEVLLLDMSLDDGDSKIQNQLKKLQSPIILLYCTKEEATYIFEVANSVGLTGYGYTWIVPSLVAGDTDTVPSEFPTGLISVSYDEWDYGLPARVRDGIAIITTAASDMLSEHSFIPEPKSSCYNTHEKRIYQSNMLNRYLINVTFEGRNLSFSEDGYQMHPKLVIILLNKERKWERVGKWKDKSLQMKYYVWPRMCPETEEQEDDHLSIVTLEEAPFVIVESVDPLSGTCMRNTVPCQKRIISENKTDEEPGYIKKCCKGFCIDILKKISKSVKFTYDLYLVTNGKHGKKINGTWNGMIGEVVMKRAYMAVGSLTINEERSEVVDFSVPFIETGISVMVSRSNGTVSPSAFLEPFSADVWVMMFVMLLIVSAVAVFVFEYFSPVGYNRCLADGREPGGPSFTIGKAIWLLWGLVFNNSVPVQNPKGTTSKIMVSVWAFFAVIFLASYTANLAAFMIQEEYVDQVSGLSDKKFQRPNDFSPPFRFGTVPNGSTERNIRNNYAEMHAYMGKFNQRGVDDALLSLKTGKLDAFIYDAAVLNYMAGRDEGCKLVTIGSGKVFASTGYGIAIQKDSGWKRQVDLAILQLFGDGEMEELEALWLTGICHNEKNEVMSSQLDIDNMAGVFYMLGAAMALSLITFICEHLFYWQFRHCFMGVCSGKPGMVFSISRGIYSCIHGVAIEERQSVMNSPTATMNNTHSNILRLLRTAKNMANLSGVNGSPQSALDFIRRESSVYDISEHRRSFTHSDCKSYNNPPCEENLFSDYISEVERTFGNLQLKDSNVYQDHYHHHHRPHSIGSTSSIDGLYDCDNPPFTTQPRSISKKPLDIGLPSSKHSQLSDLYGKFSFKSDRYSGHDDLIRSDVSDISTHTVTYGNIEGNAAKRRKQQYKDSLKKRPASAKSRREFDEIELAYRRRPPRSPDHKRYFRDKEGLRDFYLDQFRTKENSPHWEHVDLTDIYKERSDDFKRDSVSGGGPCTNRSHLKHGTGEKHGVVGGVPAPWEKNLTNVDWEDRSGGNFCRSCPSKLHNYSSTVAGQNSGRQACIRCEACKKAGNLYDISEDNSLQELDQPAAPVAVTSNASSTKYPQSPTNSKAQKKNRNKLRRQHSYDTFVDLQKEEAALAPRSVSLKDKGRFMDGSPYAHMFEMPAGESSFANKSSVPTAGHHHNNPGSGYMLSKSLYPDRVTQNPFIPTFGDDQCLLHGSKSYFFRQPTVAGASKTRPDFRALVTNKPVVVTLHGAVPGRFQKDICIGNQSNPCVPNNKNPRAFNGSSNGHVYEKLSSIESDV

What is called Kd is the constant that tells how readily two partners part at equilibrium. Low values mean a tighter complex, high ones a looser complex. The term logD denotes lipophilicity at a set pH, counting ionised and neutral species. A low value points to a more hydrophilic compound. On to `Cc1ccc(COC(=O)N2CC[C@H](CNc3ncccn3)[C@H]([18F])C2)cc1` (racemic), for which the Drug uptake result is on record as “Not Active” in the series on Cerebellum; 76% in the series on Thalamus; “Active” in series [5]; 91% with Hippocampus; “Not Active” in series [6]; “Active” with Cortex. Besides, the Drug uptake result with Brain is recorded as “Not Active”; in the series with Striatum, “Active”. In addition, the Kd in series [1] was 5.9 nM; in series [3], 9.1 nM; in series [4] it was 15.2 nM; in [7] it was 9.3 nM; in [8], 9.8 nM. Besides, in [2], the logD at 40 min, 10 µM worked out at 2.8. In addition, the Ratio with Nucleic Acid is 12.1.

As for `Cc1ccc(COC(=O)N2CC[C@@H](CNc3ncccn3)[C@H]([18F])C2)cc1` (racemic), the Drug uptake result with Cerebellum was “Not Active”; in the series on Thalamus it was 62%; in [5] it was “Active”; in the series on Hippocampus, 84%; in [6], “Not Active”; in the series with Cortex, “Active”. Also, the Drug uptake entry with Brain is on record as “Not Active”; with Striatum it was “Active”. The equilibrium dissociation constant (Kd) in series [1] worked out at 1.9 nM; in series [3], 7.1 nM; in [4], 5.4 nM; in series [7] it was 5.1 nM; in series [8] it was 3.2 nM. The same compound yielded a logD at 40 min, 10 µM in [2] of 2.66. For the same compound, the Ratio in the series on Nucleic Acid was determined as 6.4.

For `Cc1ccc(COC(=O)N2CC[C@@H](CNc3ncccn3)[C@H](F)C2)cc1` (racemic), the Ratio came out at 22 in series [9]; 37 in [10]; 25 in series [11]; 21 in [13]; 17 in [14]. Further, the Bmax in series [12] was 0.77 pmol; in [15] it was 0.69 pmol; in [16] it was 0.86 pmol; in series [17], 1.58 pmol; in series [18], 1.05 pmol.

For `Cc1ccc(COC(=O)N2CC[C@H](CNc3ncccn3)[C@H](F)C2)cc1` (racemic), the Ratio in series [9] was 19; in [10], 18; in series [11], 15; in [13], 15; in [14], 8. For the same compound, the Bmax turned out to be 1.5 pmol in series [12]; 1.05 pmol in series [15]; 1.12 pmol in series [16]; 1.65 pmol in series [17]; 1.41 pmol in [18].
